The values below come from ChEMBL document CHEMBL1828510, “Synthesis of 3-heteroarylthioquinoline derivatives and their in vitro antituberculosis and cytotoxicity studies” (Eur J Med Chem, 2011).

What is called IC50 is the point on the concentration scale where inhibition reaches its midpoint. Lower therefore signals inhibition by little substance.

Each structure is given as a SMILES string.

The subject of this assay is NIH3T3. Put plainly: Cytotoxicity against mouse NIH/3T3 cells after 48 hrs by MTT assay. The class given is cell-based. The following applies: NIH3T3, 48 h. In outline: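 NIH 3T3 mouse embryonic fibroblasts kept in DMEM + 10% FBS at 37 °C, 5% CO2. Seeded at 10,000 cells/well in medium with 5% FBS and left 24 h to attach. Compounds dissolved in DMSO, diluted in serum-free medium, serial concentrations, 48 h exposure, triplicates. MTT (5 mg/mL stock) added for 4 h, formazan taken up in DMSO, A570 read. Viability calculated as % of untreated control; IC50 taken from the dose curve.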
On the technique in general: Formazan colour is commonly taken as a measure of viable cells.

`Cc1nnc(Sc2c(-c3ccc(Cl)cc3)nc3ccccc3c2-c2ccccc2)s1` displayed an IC50 of 1260 µM.

Compound `Cc1nnc(Sc2c(-c3ccc(Br)cc3)nc3ccccc3c2-c2ccccc2)s1` yielded an IC50 of 2050 µM.
